Test system: Ipomoea hederacea
Experiment: Post-emergence herbicidal activity against Ipomoea hederacea (ivy-leaved morning glory) compound treated as foliar application measured after 2 weeks
Assay type: functional
Conditions: not given
Method in brief: (§1)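 Greenhouse post-emergence foliar screen in 64 cm² pots. Seed treatments were used on some species to aid germination. Plants were grown 7–21 days at 23–29 °C day/22–28 °C night under a 15 h photoperiod. Sprayed at 2–12 cm height and the 1–4 true leaf stage.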

SMILES	GR80
CCOc1cnc(OC)n2nc(NS(=O)(=O)c3c(Cl)cccc3Cl)nc12	216 ppm
COc1nccc2nc(NS(=O)(=O)c3c(Cl)cccc3Cl)nn12	475 ppm
CCOc1cccc(C(F)(F)F)c1S(=O)(=O)Nc1nc2c(OC)cnc(OC)n2n1	2 ppm
COc1ncc(C)c2nc(NS(=O)(=O)c3c(Cl)cccc3Cl)nn12	<15 ppm

Test system: Veronica hederifolia
Experiment: Post-emergence herbicidal activity against Veronica hederifolia compound treated as foliar application measured after 2 weeks
Assay type: functional
Conditions: not given
Method in brief: as §1

SMILES	GR80
CCOc1cnc(OC)n2nc(NS(=O)(=O)c3c(Cl)cccc3Cl)nc12	216 ppm
COc1nccc2nc(NS(=O)(=O)c3c(Cl)cccc3Cl)nn12	475 ppm
CCOc1cccc(C(F)(F)F)c1S(=O)(=O)Nc1nc2c(OC)cnc(OC)n2n1	2 ppm
COc1ncc(C)c2nc(NS(=O)(=O)c3c(Cl)cccc3Cl)nn12	<15 ppm

Test system: Abutilon theophrasti
Experiment: Post-emergence herbicidal activity against Abutilon theophrasti (velvetleaf) compound treated as foliar application measured after 2 weeks
Assay type: functional
Conditions: not given
Method in brief: as §1

SMILES	GR80
CCOc1cnc(OC)n2nc(NS(=O)(=O)c3c(Cl)cccc3Cl)nc12	216 ppm
COc1nccc2nc(NS(=O)(=O)c3c(Cl)cccc3Cl)nn12	475 ppm
CCOc1cccc(C(F)(F)F)c1S(=O)(=O)Nc1nc2c(OC)cnc(OC)n2n1	2 ppm
COc1ncc(C)c2nc(NS(=O)(=O)c3c(Cl)cccc3Cl)nn12	<15 ppm

Test system: Amaranthus retroflexus
Experiment: Post-emergence herbicidal activity against Amaranthus retroflexus compound treated as foliar application measured after 2 weeks
Assay type: functional
Conditions: not given
Method in brief: as §1

SMILES	GR80
CCOc1cnc(OC)n2nc(NS(=O)(=O)c3c(Cl)cccc3Cl)nc12	216 ppm
COc1nccc2nc(NS(=O)(=O)c3c(Cl)cccc3Cl)nn12	475 ppm
CCOc1cccc(C(F)(F)F)c1S(=O)(=O)Nc1nc2c(OC)cnc(OC)n2n1	2 ppm
COc1ncc(C)c2nc(NS(=O)(=O)c3c(Cl)cccc3Cl)nn12	<15 ppm

Test system: Ipomoea
Experiment: Post-emergence herbicidal activity against Ipomoea spp. compound treated as foliar application measured after 2 weeks
Assay type: functional
Conditions: not given
Method in brief: as §1

SMILES	GR80
CCOc1cnc(OC)n2nc(NS(=O)(=O)c3c(Cl)cccc3Cl)nc12	216 ppm
COc1nccc2nc(NS(=O)(=O)c3c(Cl)cccc3Cl)nn12	475 ppm
CCOc1cccc(C(F)(F)F)c1S(=O)(=O)Nc1nc2c(OC)cnc(OC)n2n1	2 ppm
COc1ncc(C)c2nc(NS(=O)(=O)c3c(Cl)cccc3Cl)nn12	<15 ppm

Test system: Helianthus
Experiment: Post-emergence herbicidal activity against Helianthus spp. compound treated as foliar application measured after 2 weeks
Assay type: functional
Conditions: not given
Method in brief: as §1

SMILES	GR80
CCOc1cnc(OC)n2nc(NS(=O)(=O)c3c(Cl)cccc3Cl)nc12	216 ppm
COc1nccc2nc(NS(=O)(=O)c3c(Cl)cccc3Cl)nn12	475 ppm
CCOc1cccc(C(F)(F)F)c1S(=O)(=O)Nc1nc2c(OC)cnc(OC)n2n1	2 ppm
COc1ncc(C)c2nc(NS(=O)(=O)c3c(Cl)cccc3Cl)nn12	<15 ppm

Test system: Chenopodium album
Experiment: Post-emergence herbicidal activity against Chenopodium album compound treated as foliar application measured after 2 weeks
Assay type: functional
Conditions: not given
Method in brief: as §1

SMILES	GR80
CCOc1cnc(OC)n2nc(NS(=O)(=O)c3c(Cl)cccc3Cl)nc12	216 ppm
COc1nccc2nc(NS(=O)(=O)c3c(Cl)cccc3Cl)nn12	475 ppm
CCOc1cccc(C(F)(F)F)c1S(=O)(=O)Nc1nc2c(OC)cnc(OC)n2n1	2 ppm
COc1ncc(C)c2nc(NS(=O)(=O)c3c(Cl)cccc3Cl)nn12	<15 ppm

Test system: Datura stramonium
Experiment: Post-emergence herbicidal activity against Datura stramonium compound treated as foliar application measured after 2 weeks
Assay type: functional
Conditions: not given
Method in brief: as §1

SMILES	GR80
CCOc1cnc(OC)n2nc(NS(=O)(=O)c3c(Cl)cccc3Cl)nc12	216 ppm
COc1nccc2nc(NS(=O)(=O)c3c(Cl)cccc3Cl)nn12	475 ppm
CCOc1cccc(C(F)(F)F)c1S(=O)(=O)Nc1nc2c(OC)cnc(OC)n2n1	2 ppm
COc1ncc(C)c2nc(NS(=O)(=O)c3c(Cl)cccc3Cl)nn12	<15 ppm

Test system: Xanthium strumarium
Experiment: Post-emergence herbicidal activity against Xanthium strumarium (cocklebur) compound treated as foliar application measured after 2 weeks
Assay type: functional
Conditions: not given
Method in brief: as §1

SMILES	GR80
CCOc1cnc(OC)n2nc(NS(=O)(=O)c3c(Cl)cccc3Cl)nc12	216 ppm
COc1nccc2nc(NS(=O)(=O)c3c(Cl)cccc3Cl)nn12	475 ppm
CCOc1cccc(C(F)(F)F)c1S(=O)(=O)Nc1nc2c(OC)cnc(OC)n2n1	2 ppm
COc1ncc(C)c2nc(NS(=O)(=O)c3c(Cl)cccc3Cl)nn12	<15 ppm

Test system: Pontederia vaginalis
Experiment: Post-emergence herbicidal activity against three-leaf stage Monochoria vaginalis under green-house condition by water injection treatment method
Assay type: functional
Conditions: not given
Method in brief: (§2)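 Greenhouse paddy test. Seed was sown on saturated Metro Mix, covered with about 0.5 cm mix and held 48 h dark at 30 °C, 95% RH; about 15 d from seed soaking to treatment. Treatment solution was injected into the water. Rates were set per pot surface area, with serial rates made by halving the volume delivered. Held at 16 h day length, 29 °C.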

SMILES	GR80
CCOc1cccc(C(F)(F)F)c1S(=O)(=O)Nc1nc2c(OC)cnc(OC)n2n1	1 gAi/ha

Test system: not listed separately
Experiment: Inhibition of acetolactatae synthase
Conditions: read-out: I50
Method in brief: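 Barley ALS: etiolated shoots of 5–6 d old Hector Spring barley homogenized at 0–4 °C in 20 mM HEPES pH 7.2, 1 mM EDTA, 5 mM DTT, then 33% (NH4)2SO4 cut. Reaction: 20 mM HEPES pH 7.2, 5 mM MgCl2, 0.25 mM TPP, FAD, 22.5 mM pyruvate, 0.7% DMSO final, 37 °C, 30 min. Acid decarboxylation to acetoin, then creatine/1-naphthol colour read at 530 nm. Reported as I50 (nM).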

SMILES	IC50
CCOc1cnc(OC)n2nc(NS(=O)(=O)c3c(Cl)cccc3Cl)nc12	2 nM
COc1nccc2nc(NS(=O)(=O)c3c(Cl)cccc3Cl)nn12	1040 nM
COc1ncc(C)c2nc(NS(=O)(=O)c3c(Cl)cccc3Cl)nn12	7 nM

Test system: Schoenoplectiella juncoides
Experiment: Post-emergence herbicidal activity against three-leaf stage Schoenoplectiella juncoides under green-house condition by water injection treatment method
Assay type: functional
Conditions: not given
Method in brief: as §2

SMILES	GR80
CCOc1cccc(C(F)(F)F)c1S(=O)(=O)Nc1nc2c(OC)cnc(OC)n2n1	3 gAi/ha

Test system: Echinochloa crus-galli
Experiment: Post-emergence herbicidal activity against three-leaf stage Echinochloa crus-galli (barnyard grass) under green-house condition by water injection treatment method
Assay type: functional
Conditions: not given
Method in brief: as §2

SMILES	GR80
CCOc1cccc(C(F)(F)F)c1S(=O)(=O)Nc1nc2c(OC)cnc(OC)n2n1	1 gAi/ha

Test system: Oryza sativa
Experiment: Phytotoxicity against three-leaf stage Oryza sativa (rice) under green-house condition by water injection treatment method
Assay type: organism-based
Conditions: not given
Method in brief: as §2

SMILES	GR20
CCOc1cccc(C(F)(F)F)c1S(=O)(=O)Nc1nc2c(OC)cnc(OC)n2n1	1 gAi/ha

Test system: Avena fatua
Experiment: Post-emergence herbicidal activity against Avena fatua compound treated as foliar application measured after 2 weeks
Assay type: functional
Conditions: not given
Method in brief: as §1

SMILES	GR80
CCOc1cnc(OC)n2nc(NS(=O)(=O)c3c(Cl)cccc3Cl)nc12	250 ppm
COc1nccc2nc(NS(=O)(=O)c3c(Cl)cccc3Cl)nn12	500 ppm
CCOc1cccc(C(F)(F)F)c1S(=O)(=O)Nc1nc2c(OC)cnc(OC)n2n1	191 ppm
COc1ncc(C)c2nc(NS(=O)(=O)c3c(Cl)cccc3Cl)nn12	250 ppm

Test system: Oryza sativa
Experiment: Phytotoxicity against Oryza sativa (rice)
Assay type: organism-based
Conditions: in vivo

SMILES	GR20
CCOc1cnc(OC)n2nc(NS(=O)(=O)c3c(Cl)cccc3Cl)nc12	250 ppm
COc1nccc2nc(NS(=O)(=O)c3c(Cl)cccc3Cl)nn12	500 ppm
CCOc1cccc(C(F)(F)F)c1S(=O)(=O)Nc1nc2c(OC)cnc(OC)n2n1	250 ppm
COc1ncc(C)c2nc(NS(=O)(=O)c3c(Cl)cccc3Cl)nn12	250 ppm

Test system: Digitaria sanguinalis
Experiment: Post-emergence herbicidal activity against Digitaria sanguinalis (hairy crabgrass) compound treated as foliar application measured after 2 weeks
Assay type: functional
Conditions: not given
Method in brief: as §1

SMILES	GR80
CCOc1cnc(OC)n2nc(NS(=O)(=O)c3c(Cl)cccc3Cl)nc12	250 ppm
COc1nccc2nc(NS(=O)(=O)c3c(Cl)cccc3Cl)nn12	500 ppm
CCOc1cccc(C(F)(F)F)c1S(=O)(=O)Nc1nc2c(OC)cnc(OC)n2n1	191 ppm
COc1ncc(C)c2nc(NS(=O)(=O)c3c(Cl)cccc3Cl)nn12	250 ppm

Test system: Sorghum halepense
Experiment: Post-emergence herbicidal activity against Sorghum halepense (Johnson grass) compound treated as foliar application measured after 2 weeks
Assay type: functional
Conditions: not given
Method in brief: as §1

SMILES	GR80
CCOc1cnc(OC)n2nc(NS(=O)(=O)c3c(Cl)cccc3Cl)nc12	250 ppm
COc1nccc2nc(NS(=O)(=O)c3c(Cl)cccc3Cl)nn12	500 ppm
CCOc1cccc(C(F)(F)F)c1S(=O)(=O)Nc1nc2c(OC)cnc(OC)n2n1	191 ppm
COc1ncc(C)c2nc(NS(=O)(=O)c3c(Cl)cccc3Cl)nn12	250 ppm

Test system: Setaria faberi
Experiment: Post-emergence herbicidal activity against Setaria faberi (Giant Foxtail) compound treated as foliar application measured after 2 weeks
Assay type: functional
Conditions: not given
Method in brief: as §1

SMILES	GR80
CCOc1cnc(OC)n2nc(NS(=O)(=O)c3c(Cl)cccc3Cl)nc12	250 ppm
COc1nccc2nc(NS(=O)(=O)c3c(Cl)cccc3Cl)nn12	500 ppm
CCOc1cccc(C(F)(F)F)c1S(=O)(=O)Nc1nc2c(OC)cnc(OC)n2n1	191 ppm
COc1ncc(C)c2nc(NS(=O)(=O)c3c(Cl)cccc3Cl)nn12	250 ppm

Test system: Echinochloa crus-galli
Experiment: Post-emergence herbicidal activity against Echinochloa crus-galli (barnyard grass) compound treated as foliar application measured after 2 weeks
Assay type: functional
Conditions: not given
Method in brief: as §1

SMILES	GR80
CCOc1cnc(OC)n2nc(NS(=O)(=O)c3c(Cl)cccc3Cl)nc12	250 ppm
COc1nccc2nc(NS(=O)(=O)c3c(Cl)cccc3Cl)nn12	500 ppm
CCOc1cccc(C(F)(F)F)c1S(=O)(=O)Nc1nc2c(OC)cnc(OC)n2n1	4 ppm
COc1ncc(C)c2nc(NS(=O)(=O)c3c(Cl)cccc3Cl)nn12	250 ppm

Test system: Alopecurus
Experiment: Post-emergence herbicidal activity against Alopecurus spp. compound treated as foliar application measured after 2 weeks
Assay type: functional
Conditions: not given
Method in brief: as §1

SMILES	GR80
CCOc1cnc(OC)n2nc(NS(=O)(=O)c3c(Cl)cccc3Cl)nc12	250 ppm
COc1nccc2nc(NS(=O)(=O)c3c(Cl)cccc3Cl)nn12	500 ppm
CCOc1cccc(C(F)(F)F)c1S(=O)(=O)Nc1nc2c(OC)cnc(OC)n2n1	191 ppm
COc1ncc(C)c2nc(NS(=O)(=O)c3c(Cl)cccc3Cl)nn12	250 ppm

Test system: Fallopia convolvulus
Experiment: Post-emergence herbicidal activity against Fallopia convolvulus compound treated as foliar application measured after 2 weeks
Assay type: functional
Conditions: not given
Method in brief: as §1

SMILES	GR80
CCOc1cnc(OC)n2nc(NS(=O)(=O)c3c(Cl)cccc3Cl)nc12	216 ppm
COc1nccc2nc(NS(=O)(=O)c3c(Cl)cccc3Cl)nn12	475 ppm
CCOc1cccc(C(F)(F)F)c1S(=O)(=O)Nc1nc2c(OC)cnc(OC)n2n1	2 ppm
COc1ncc(C)c2nc(NS(=O)(=O)c3c(Cl)cccc3Cl)nn12	<15 ppm

Test system: Stellaria media
Experiment: Post-emergence herbicidal activity against Stellaria media compound treated as foliar application measured after 2 weeks
Assay type: functional
Conditions: not given
Method in brief: as §1

SMILES	GR80
CCOc1cnc(OC)n2nc(NS(=O)(=O)c3c(Cl)cccc3Cl)nc12	216 ppm
COc1nccc2nc(NS(=O)(=O)c3c(Cl)cccc3Cl)nn12	475 ppm
CCOc1cccc(C(F)(F)F)c1S(=O)(=O)Nc1nc2c(OC)cnc(OC)n2n1	2 ppm
COc1ncc(C)c2nc(NS(=O)(=O)c3c(Cl)cccc3Cl)nn12	<15 ppm

Reference: ChEMBL document CHEMBL3046654, “Penoxsulam--structure-activity relationships of triazolopyrimidine sulfonamides” (Bioorg Med Chem, 2009)
